Data as given in ChEMBL document CHEMBL1926504, “Design, synthesis, and evaluation of novel small molecule inhibitors of the influenza virus protein NS1” (Bioorg Med Chem, 2012).
Calls of active or inactive are those of the source. No cut-off for these calls is given here.

Columns and labels:
[1] = tested on: Influenza A virus; test: Antiviral activity against Influenza virus A/PR/8/34 infected in MDCK cells assessed as reduction in viral titer after 48 hrs by hemagglutinination assay; format: functional; conditions: for Activity: A/Puerto Rico/8/1934(H1N1)
In short: (§1)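 MDCK monolayers grown to confluence in Iscove medium with 10% FBS and 2 mM L-glutamine. Infected with A/PR/8/34 at MOI 0.1 for 48 h in growth medium with 0.3% BSA, 0.22% bicarbonate and TPCK-trypsin. Compound or DMSO added at the start of infection and kept throughout. Supernatant titre measured by TCID50 on MDCK cells using hemagglutination (Reed–Muench).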

[2] = tested on: Influenza A virus; test: Antiviral activity against Influenza virus A/PR/8/34 infected in MDCK cells assessed as reduction in viral titer at 50 uM after 48 hrs by hemagglutinination assay relative to untreated control; format: functional, A/Puerto Rico/8/1934(H1N1)
In short: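 MDCK monolayers infected with A/PR/8/34 at MOI 0.1 for 48 h, with 50 µM compound throughout. Supernatant logTCID50 determined by hemagglutination (Reed–Muench). Fold decrease obtained by subtracting each logTCID50 from the DMSO-control value and taking the inverse log.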

[3] = tested on: Influenza A virus; test: Antiviral activity against Influenza virus A/PR/8/34 infected in MDCK cells assessed as reduction in viral titer at 50 uM after 48 hrs by hemagglutinination assay; format: functional, organism-based; conditions: A/Puerto Rico/8/1934(H1N1)
In short: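 Confluent MDCK monolayers infected with A/PR/8/34 at MOI 0.1, with compound at 50 µM present for the entire 48 h. Viral titre in supernatants expressed as logTCID50, read by hemagglutination on MDCK cells (Reed–Muench). DMSO-treated infected cells served as control.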

[4] = tested on: MDCK; test: Cytotoxicity against MDCK cells up to 100 uM after 48 hrs; format: cell-based, Canis lupus familiaris; conditions: dog
[5] = tested on: Influenza A virus; test: Antiviral activity against Influenza virus A/PR/8/34 infected in MDCK cells assessed as log reduction in viral replication at 1 uM after 48 hrs by hemagglutinination assay relative to control; format: functional, A/Puerto Rico/8/1934(H1N1); in short: as §1

`O=C(NCCCc1ccccc1)c1ccc2c(c1)OCO2` was tested, and the Activity [1] was “Active”.

`Nc1ccc([N+](=O)[O-])cc1C(=O)NCCCc1ccccc1` was tested, and the Activity [1] was “Active”.

`COc1ccccc1C(=O)NCCCc1ccccc1` was tested, and the “log10 TCID50” value [1] was 5.8 and the “fold change (FC)” value [2] was 500.

`O=C(N/N=C/c1ccc([N+](=O)[O-])cc1)c1ccccc1O` was tested, and the Activity [3] was “Active”.

`O=C(N/N=C/c1ccc2ccccc2c1)c1ccccc1O` was tested, and the Activity [3] was “Active”.

With `O=C(NCCCc1ccccc1)c1ccccc1Br` the Activity [1] was “inactive”.

With `O=C(NCCCCc1ccccc1)c1ccccc1O` the Activity [3] was “Active”.

With `O=C(NCCCc1ccccc1)c1ccccc1I` the Activity [1] was “Active”.

`Cc1ccccc1C(=O)NCCCc1ccccc1` was tested, and the “log10 TCID50” value [1] was 6.3 and the “fold change (FC)” value [2] was 158.

`O=C(NCCCc1ccccc1)c1c(O)ccc2ccccc12` was tested, and the Activity [1] was “Active”.

In the case of `Nc1ccc(C(=O)NCCCc2ccccc2)c(O)c1`, the Activity [1] is reported as “Active”.

`O=C(NCCCc1ccccc1)c1cc2ccccc2cc1O` was tested, and the Activity [1] was “Active”.

With `O=C(CCCc1ccccc1)Nc1ccccc1O` the Activity [1] was “Active”.

`Nc1ccc(Cl)cc1C(=O)NCCCc1ccccc1` was tested, and the Activity [1] was “Active”.

In the case of `O=C(NCCCc1ccccc1)c1ccccc1F`, the Activity [1] is reported as “inactive”.

In the case of `O=C(NCCCc1ccccc1)c1ccccc1O`, the “log10 TCID50” value [1] is reported as 5.7, the “fold change (FC)” value [2] is reported as 630 and the Activity [4] is reported as “Non-toxic”.

For `COc1ccc(N)c(C(=O)NCCCc2ccccc2)c1`, the Activity [1] was “Active”.

With `O=C(N/N=C/c1ccc2c(c1)CCC2)c1ccccc1O` the “log10 TCID50” value [1] was 7.1, the Activity [3] was “Active” and the “fold change (FC)” value [2] was 25. The Activity [4] was “Non-toxic”.

`COc1ccc(/C=N/NC(=O)c2ccccc2O)cc1` was tested, and the Activity [3] was “Active”.

In the case of `O=C(NCCCc1ccccc1)c1cc2ccccc2cn1`, the Activity [1] is reported as “Active”.

For `O=C(N/N=C/c1ccc(Cl)cc1)c1ccccc1O`, the Activity [3] was “Active”.

In the case of `O=C(Cc1ccccc1O)NCCc1ccccc1`, the Activity [1] is reported as “Active”.

With `N#Cc1ccccc1C(=O)NCCCc1ccccc1` the Activity [1] was “Active”.

`CN(CCCc1ccccc1)C(=O)c1ccccc1O` was tested, and the Activity [1] was “Active”.

For `O=C(NCCCc1ccccc1)c1ccccc1`, the “log10 TCID50” value [1] was 6.8 and the “fold change (FC)” value [2] was 50.

`O=C(N/N=C/c1ccccc1)c1ccccc1O` was tested, and the Activity [3] was “Active”.

`O=C(NCCCc1ccccc1)c1ccccn1` was tested, and the Activity [1] was “Active”.

With `O=C(NCCc1ccccc1)c1ccccc1O` the “log10 TCID50” value [1] was 7.1 and the “fold change (FC)” value [2] was 25.

`O=C(NCCCc1ccccc1)c1ccc(O)cc1` was tested, and the “log10 TCID50” value [1] was 6.5 and the “fold change (FC)” value [2] was 100.

`O=C(NCCCc1ccccc1)c1cccc(O)c1` was tested, and the “log10 TCID50” value [1] was 6.2 and the “fold change (FC)” value [2] was 200.

For `O=C(NCCCc1ccccc1)c1ccccc1[N+](=O)[O-]`, the “log10 TCID50” value [1] was 6.5 and the “fold change (FC)” value [2] was 100.

`O=C(NCCCc1ccccc1)c1ccc2ccccc2n1` was tested, and the Activity [1] was “Active”.

`O=C(CCc1ccccc1O)NCc1ccccc1` was tested, and the Activity [1] was “Active”.

For `O=C(CCc1ccccc1O)Nc1ccccc1`, the Activity [1] was “Active”.

For `O=C(NCCOc1ccccc1)c1ccccc1O`, the Activity [1] was “Active”.

With `O=C(NCCCc1ccccc1)c1ccc2ccccc2c1O` the Activity [1] was “Active”.

For `O=C(NCCCc1ccccc1)c1ccccc1Cl`, the Activity [1] was “Active”.

For `Nc1ccccc1C(=O)NCCOc1ccccc1`, the Activity [1] was “Active”.

In the case of `O=C(N/N=C/c1ccc(O)cc1)c1ccccc1O`, the Activity [3] is reported as “Active”.

With `Nc1ccccc1C(=O)NCCCc1ccccc1` the Activity [1] was “Active”, the FC [5] was >2 and the Activity [4] was “Non-toxic”.

In the case of `O=C(NCCCc1ccccc1)c1nccc2ccccc12`, the Activity [1] is reported as “Active”.
